The source made the active and inactive calls. The calls are words filed in the database; no cut-off is given here.

The values below come from ChEMBL document CHEMBL1150593, “Biologically active polyketide metabolites from an undetermined fungicolous hyphomycete resembling Cladosporium” (2002).

One assay relates to Fusarium verticillioides. The assay can be described thus: Antimicrobial activity against Fusarium verticillioides NRRL 25457 at 250 ug/disk by standard agar diffusion assay. In kind it is functional, organism-based. On the technique in general: In agar diffusion tests the substance spreads into inoculated agar from a disc or well.
For the next assay, the system named is Aspergillus flavus. The assay can be described thus: Antimicrobial activity against Aspergillus flavus NRRL 6541 at 250 ug/disk by standard agar diffusion assay. The class given is functional, organism-based.
For a further assay, the system named is Staphylococcus aureus. The assay can be described thus: Antimicrobial activity against Staphylococcus aureus ATCC 29213 at 200 ug/disk by standard agar diffusion assay. In kind it is functional. The note with it: read-out: IZ. An outline of the steps: (§1)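 Agar diffusion (disk) assay with 200 µg of compound applied per disk against the bacterial strain. The same panel at this loading also included Candida albicans ATCC 90029. Read-out was the zone of growth inhibition, recorded in mm.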

Another assay has as its system Bacillus subtilis. The experiment in a line: Antimicrobial activity against Bacillus subtilis ATCC 6051 at 200 ug/disk by standard agar diffusion assay. Particulars: read-out: IZ. The class given is functional. In outline:
as §1

As to `CC(O)C(O)CC1OC(=O)c2c(O)cccc21` (centres undefined), the outcome in the assay on Fusarium verticillioides and in the assay with Aspergillus flavus was inactive.
On to `COc1cc(O)c2c(c1)C(=O)C1=C(C2=O)[C@H](O)[C@@H](O)[C@@](C)(O)[C@@H]1O` [ALTERSOLANOL A], for which the result in the assay with Fusarium verticillioides and with Aspergillus flavus was inactive. Also, the figures for the zone of inhibition at 200 µg/disc in the assay with Staphylococcus aureus and in the assay with Bacillus subtilis were 31 mm and 33 mm, respectively.
For the molecule `CC(O)C(O)CC1OCc2c(O)cccc21` (mixture of isomers; 7a), the result with Fusarium verticillioides and in the assay with Aspergillus flavus was inactive.
On to `COc1cc(O)c2c(c1)C(=O)c1cc(C)c(O)cc1C2=O` [MACROSPORIN], for which the result with Fusarium verticillioides and in the assay with Aspergillus flavus was inactive. The zone of inhibition at 200 µg/disc was 20 mm in the assay with Staphylococcus aureus and 23 mm with Bacillus subtilis.
`O=C(O)CC1OCc2c(O)cccc21` (racemic): the result in the assay on Fusarium verticillioides and in the assay on Aspergillus flavus was inactive. Besides, the zone of inhibition at 200 µg/disc with Bacillus subtilis turned out to be 8 mm.
Take `O=C(O)CC1OC(=O)c2c(O)cccc21` (racemic): the result with Fusarium verticillioides and in the assay on Aspergillus flavus was inactive.
As for `CC1(O)C(=O)C=Cc2c1ccc(O)c2CO` (centres undefined), the result in the assay with Fusarium verticillioides and with Aspergillus flavus was inactive.
As for `COc1cc(O)c2c(c1)C(=O)[C@H]1C[C@](C)(O)[C@H](O)C[C@@H]1[C@H]2O` (relative stereo), the result in the assay with Fusarium verticillioides and in the assay with Aspergillus flavus was inactive.
For the molecule `C[C@H]1O[C@@H]2O[C@H]1C=Cc1cccc(O)c12` [CLADOACETAL A], the result with Fusarium verticillioides and in the assay with Aspergillus flavus was inactive. In the assay on Staphylococcus aureus, the zone of inhibition at 200 µg/disc worked out at 13 mm.
For `CC(O)C(O)CC1OCc2c(O)cccc21` (mixture of isomers; 7b), the outcome in the assay with Fusarium verticillioides and in the assay on Aspergillus flavus was inactive.
For `O=Cc1c(O)cccc1CCC(=O)O`, the outcome in the assay with Fusarium verticillioides and in the assay with Aspergillus flavus was inactive. In addition, in the assay with Bacillus subtilis, the zone of inhibition at 200 µg/disc is 22 mm.
